Here are results for 1 compound from ChEMBL document CHEMBL3526048, “In vitro metabolism of rivoglitazone, a novel peroxisome proliferator-activated receptor γ agonist, in rat, monkey, and human liver microsomes and freshly isolated hepatocytes” (Drug Metab Dispos, 2011).

Type in all cases: ADME
Data set [1] addresses T1, UDP-glucuronosyltransferase 2B4 (Homo sapiens, UniProt P06133).
T1 sequence (P06133 whole entry): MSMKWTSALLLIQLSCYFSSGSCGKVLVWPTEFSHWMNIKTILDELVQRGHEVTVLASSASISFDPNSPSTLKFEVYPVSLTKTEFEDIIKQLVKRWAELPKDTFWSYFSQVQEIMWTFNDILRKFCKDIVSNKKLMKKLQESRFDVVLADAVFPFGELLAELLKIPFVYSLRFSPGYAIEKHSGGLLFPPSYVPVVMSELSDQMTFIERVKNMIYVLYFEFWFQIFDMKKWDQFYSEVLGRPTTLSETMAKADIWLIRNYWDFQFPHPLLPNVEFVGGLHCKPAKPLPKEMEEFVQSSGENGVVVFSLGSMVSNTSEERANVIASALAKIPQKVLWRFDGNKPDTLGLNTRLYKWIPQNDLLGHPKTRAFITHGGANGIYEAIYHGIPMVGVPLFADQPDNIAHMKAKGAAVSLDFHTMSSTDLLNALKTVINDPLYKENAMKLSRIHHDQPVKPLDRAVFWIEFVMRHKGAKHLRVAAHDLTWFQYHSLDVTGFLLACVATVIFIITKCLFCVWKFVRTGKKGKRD
Description: Activity of human UGT2B4 expressed in microsomes isolated from baculovirus infected insect cell assessed as enzyme-mediated 2-mercapto-3-(4-((6-methoxy-1-methyl-1H-benzo[d]imidazol-2-yl)methoxy)phenyl)propanoic acid formation at 20 uM after 4 hrs by radio-HPLC/LC-MS/MS analysis in presence of UDPGA.

Data set [2] addresses Cytochrome P450 2D6 (Homo sapiens, UniProt P10635). Nature of the data set: Activity of human CYP2D6 expressed in microsomes isolated from baculovirus infected insect cell assessed as enzyme-mediated 2-((4-((2,4-dioxothiazolidin-5-yl)methyl)phenoxy)methyl)-1-methyl-1H-benzo[d]imidazol-6-yl hydrogen sulfate formation at 20 uM after 2 hrs by radio-HPLC/LC-MS/MS analysis. Summed up:
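Baculovirus-insect-cell microsomes expressing the human CYP (1 mg/ml protein) were incubated with [14C]rivoglitazone (20 μM) in 50 mM potassium phosphate (pH 7.4) or 100 mM Tris-HCl (pH 7.5) with an NADPH-generating system (2 mM NADP+, 20 mM glucose 6-phosphate, 2 units/ml G6PDH, 10 mM MgCl2) for 2 h at 37°C. Insect-cell control supersomes served as the control. Reactions were stopped with acetonitrile, and the concentrated supernatants were analysed by radio-HPLC, LC-MS and LC-MS/MS.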

In data set [3] the test system is Liver microsome. Nature of the data set: Drug metabolism in Sprague-Dawley rat liver microsomes assessed as formation of 5-hydroxy-5-(4-((6-methoxy-1-methyl-1H-benzo[d]imidazol-2-yl)methoxy)benzyl)thiazolidine-2,4-dione at 20 uM after 2 hrs by radio-HPLC/LC-MS/MS analysis in presence of NADPH-generating system and NADPH-generating system/SAM.
The target in data set [4] is Cytochrome P450 3A5 (Homo sapiens, UniProt P20815). Nature of the data set: Activity of human CYP3A5 expressed in microsomes isolated from baculovirus infected insect cell assessed as enzyme-mediated 5-(4-((6-hydroxy-1-methyl-1H-benzo[d]imidazol-2-yl)methoxy)benzyl)thiazolidine-2,4-dione formation at 20 uM after 2 hrs by radio-HPLC/LC-MS/MS analysis in presence of NADPH-generating system and NADPH-generating system/SAM. Summed up: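 cDNA-expressed human CYP3A5 in baculovirus-insect-cell microsomes (1 mg/ml protein) was incubated with [¹⁴C]rivoglitazone (20 μM) in 50 mM potassium phosphate (pH 7.4) or 100 mM Tris-HCl (pH 7.5). NADPH-generating system: 2 mM NADP⁺, 20 mM glucose 6-phosphate, 2 units/ml G6PDH, 10 mM MgCl₂. Incubation ran 2 h at 37°C with shaking; insect-cell control supersomes served as control. Acetonitrile stop, supernatant concentrated, then radio-HPLC, LC-MS and LC-MS/MS.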
Chain of Cytochrome P450 3A5 (P20815 whole entry): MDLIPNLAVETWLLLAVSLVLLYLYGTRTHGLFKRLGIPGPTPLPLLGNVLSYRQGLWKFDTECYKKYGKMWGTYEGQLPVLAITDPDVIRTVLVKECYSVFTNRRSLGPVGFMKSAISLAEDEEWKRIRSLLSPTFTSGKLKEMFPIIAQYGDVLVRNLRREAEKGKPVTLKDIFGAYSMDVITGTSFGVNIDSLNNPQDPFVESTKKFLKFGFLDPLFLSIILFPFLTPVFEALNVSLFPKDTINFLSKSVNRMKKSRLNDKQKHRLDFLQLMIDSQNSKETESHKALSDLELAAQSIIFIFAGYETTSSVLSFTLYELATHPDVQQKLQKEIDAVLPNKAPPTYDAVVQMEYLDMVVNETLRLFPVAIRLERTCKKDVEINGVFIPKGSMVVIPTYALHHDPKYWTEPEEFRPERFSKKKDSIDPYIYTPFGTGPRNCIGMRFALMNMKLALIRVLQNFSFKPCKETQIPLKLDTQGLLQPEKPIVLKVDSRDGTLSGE

Data set [5] has as its target T2, Cytochrome P450 2C8 (Homo sapiens, UniProt P10632).
T2 sequence (P10632 whole entry): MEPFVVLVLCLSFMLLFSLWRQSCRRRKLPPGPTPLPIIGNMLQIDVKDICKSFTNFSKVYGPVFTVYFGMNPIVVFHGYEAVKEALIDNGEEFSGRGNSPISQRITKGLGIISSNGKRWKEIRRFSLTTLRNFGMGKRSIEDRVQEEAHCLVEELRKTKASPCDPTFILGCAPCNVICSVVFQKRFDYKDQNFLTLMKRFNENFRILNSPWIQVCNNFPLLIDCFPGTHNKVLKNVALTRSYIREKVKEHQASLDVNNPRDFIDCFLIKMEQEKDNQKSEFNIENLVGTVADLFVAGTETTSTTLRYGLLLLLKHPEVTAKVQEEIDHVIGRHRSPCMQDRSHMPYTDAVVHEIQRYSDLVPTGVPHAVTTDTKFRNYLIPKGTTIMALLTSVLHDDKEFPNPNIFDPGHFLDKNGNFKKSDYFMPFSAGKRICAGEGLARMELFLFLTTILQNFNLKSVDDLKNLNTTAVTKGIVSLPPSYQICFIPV
Nature of the data set: Activity of human CYP2C8 expressed in microsomes isolated from baculovirus infected insect cell assessed as enzyme-mediated 2-mercapto-3-(4-((6-methoxy-1-methyl-1H-benzo[d]imidazol-2-yl)methoxy)phenyl)propanoic acid formation at 20 uM after 2 hrs by radio-HPLC/LC-MS/MS analysis in presence of NADPH-generating system. The method in brief: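 Baculovirus/insect-cell microsomes expressing single human CYPs, 1 mg/ml protein, with 50 mM potassium phosphate (pH 7.4) or 100 mM Tris-HCl (pH 7.5). NADPH-generating system: 2 mM NADP⁺, 20 mM glucose 6-phosphate, 2 units/ml G6PDH, 10 mM MgCl₂. [¹⁴C]rivoglitazone at 20 μM, 2 h at 37°C with shaking. Control used insect-cell control supersomes. Stopped with acetonitrile; supernatant concentrated under nitrogen; metabolites analysed by radio-HPLC, LC-MS and LC-MS/MS.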

For data set [6], the target named is Cytochrome P450 3A4 (Homo sapiens, UniProt P08684). Nature of the data set: Activity of human CYP3A4 expressed in microsomes isolated from baculovirus infected insect cell assessed as enzyme-mediated (2S,3S,4S,5R,6R)-6-((1-carboxy-2-(4-((6-methoxy-1-methyl-1H-benzo[d]imidazol-2-yl)methoxy)phenyl)ethylthio)carbonylamino)-3,4,5-trihydroxytetrahydro-2H-pyran-2-carboxylic acid formation at 20 uM after 2 hrs by radio-HPLC/LC-MS/MS analysis in presence of NADPH-generating system/SAM.
Chain of Cytochrome P450 3A4 (P08684 whole entry): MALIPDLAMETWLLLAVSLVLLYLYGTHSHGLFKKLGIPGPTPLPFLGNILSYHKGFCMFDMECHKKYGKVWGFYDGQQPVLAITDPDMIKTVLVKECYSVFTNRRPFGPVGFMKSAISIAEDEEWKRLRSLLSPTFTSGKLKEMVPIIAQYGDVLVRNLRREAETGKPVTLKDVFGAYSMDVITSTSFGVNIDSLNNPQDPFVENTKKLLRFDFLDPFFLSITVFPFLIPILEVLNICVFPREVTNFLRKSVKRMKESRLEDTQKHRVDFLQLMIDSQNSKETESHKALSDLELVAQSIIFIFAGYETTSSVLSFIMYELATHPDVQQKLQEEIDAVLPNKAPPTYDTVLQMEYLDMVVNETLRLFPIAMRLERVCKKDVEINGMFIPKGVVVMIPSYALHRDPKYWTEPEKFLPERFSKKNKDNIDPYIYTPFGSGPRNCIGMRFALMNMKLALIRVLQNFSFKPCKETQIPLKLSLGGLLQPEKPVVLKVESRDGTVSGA

The structures appear in SMILES notation.

Chain of Cytochrome P450 2D6 (P10635 whole entry): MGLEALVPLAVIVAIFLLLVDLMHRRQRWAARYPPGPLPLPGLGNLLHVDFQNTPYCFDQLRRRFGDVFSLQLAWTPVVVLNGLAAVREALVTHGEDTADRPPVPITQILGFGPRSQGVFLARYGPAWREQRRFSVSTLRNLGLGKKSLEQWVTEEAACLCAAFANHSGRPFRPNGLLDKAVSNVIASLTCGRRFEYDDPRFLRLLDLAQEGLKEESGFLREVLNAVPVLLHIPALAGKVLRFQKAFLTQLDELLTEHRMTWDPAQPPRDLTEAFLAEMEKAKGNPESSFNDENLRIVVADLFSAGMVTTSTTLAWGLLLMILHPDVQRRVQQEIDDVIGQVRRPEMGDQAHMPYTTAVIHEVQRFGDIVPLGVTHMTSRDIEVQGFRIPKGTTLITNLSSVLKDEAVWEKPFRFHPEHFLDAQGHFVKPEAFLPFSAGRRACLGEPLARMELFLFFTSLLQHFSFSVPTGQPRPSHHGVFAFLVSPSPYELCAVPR

Take `COc1ccc2nc(COc3ccc(C[14CH]4SC(=O)NC4=O)cc3)n(C)c2c1.Cl` (racemic): the Drug metabolism entry in data set [1] is “metabolite_not_detected”; in data set [2] it was “metabolite_not_detected”; in data set [3], “metabolite_detected”; in data set [4], “metabolite_detected”; in data set [5], “metabolite_detected”; in data set [6], “metabolite_not_detected”.
